The values below come from ChEMBL document CHEMBL4033795, “Design, Synthesis, and Structure-Activity Relationship Study of 2-Oxo-3,4-dihydropyrimido[4,5- d]pyrimidines as New Colony Stimulating Factor 1 Receptor (CSF1R) Kinase Inhibitors” (J Med Chem, 2018).

For orientation: IC50 means the point on the concentration scale where inhibition reaches its midpoint.

One experiment is filed under the species Homo sapiens. Kind of experiment: Selectivity ratio of IC50 for recombinant human wild type GST-tagged EGFR cytoplasmic domain (668 to 1210 residues) expressed in baculovirus to IC50 for recombinant human His-tagged CSF1R cytoplasmic domain (538 to 910 residues) expressed in baculovirus. Put shortly:
(§1)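 Z′-Lyte FRET assay with CSF1R or EGFR and 2 μM Tyr4 peptide substrate in 1× kinase buffer. ATP was supplied as a 100 μM solution, a stock and not the final concentration. Compounds were 3-fold serially diluted in DMSO. Reaction ran 1 h at room temperature, followed by 1 h development and a stop reagent. Phospho-peptide, no-ATP and DMSO controls were included. IC50 by curve fitting; mean of at least three independent experiments.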

The target in experiment [1] is Macrophage colony-stimulating factor 1 receptor (Homo sapiens, UniProt P07333). Kind of experiment: Inhibition of recombinant human His-tagged CSF1R cytoplasmic domain (538 to 910 residues) expressed in baculovirus using tyr4 peptide as substrate after 1 hr by FRET-based Z'-Lyte assay. Put shortly:
as §1

Experiment [2] deals with Epidermal growth factor receptor (Homo sapiens, UniProt P00533). Nature of the experiment: Inhibition of recombinant human wild type GST-tagged EGFR cytoplasmic domain (668 to 1210 residues) expressed in baculovirus using tyr4 peptide as substrate after 1 hr by FRET-based Z'-Lyte assay.
Sequence of Epidermal growth factor receptor (P00533 whole entry, the tested form may be a part): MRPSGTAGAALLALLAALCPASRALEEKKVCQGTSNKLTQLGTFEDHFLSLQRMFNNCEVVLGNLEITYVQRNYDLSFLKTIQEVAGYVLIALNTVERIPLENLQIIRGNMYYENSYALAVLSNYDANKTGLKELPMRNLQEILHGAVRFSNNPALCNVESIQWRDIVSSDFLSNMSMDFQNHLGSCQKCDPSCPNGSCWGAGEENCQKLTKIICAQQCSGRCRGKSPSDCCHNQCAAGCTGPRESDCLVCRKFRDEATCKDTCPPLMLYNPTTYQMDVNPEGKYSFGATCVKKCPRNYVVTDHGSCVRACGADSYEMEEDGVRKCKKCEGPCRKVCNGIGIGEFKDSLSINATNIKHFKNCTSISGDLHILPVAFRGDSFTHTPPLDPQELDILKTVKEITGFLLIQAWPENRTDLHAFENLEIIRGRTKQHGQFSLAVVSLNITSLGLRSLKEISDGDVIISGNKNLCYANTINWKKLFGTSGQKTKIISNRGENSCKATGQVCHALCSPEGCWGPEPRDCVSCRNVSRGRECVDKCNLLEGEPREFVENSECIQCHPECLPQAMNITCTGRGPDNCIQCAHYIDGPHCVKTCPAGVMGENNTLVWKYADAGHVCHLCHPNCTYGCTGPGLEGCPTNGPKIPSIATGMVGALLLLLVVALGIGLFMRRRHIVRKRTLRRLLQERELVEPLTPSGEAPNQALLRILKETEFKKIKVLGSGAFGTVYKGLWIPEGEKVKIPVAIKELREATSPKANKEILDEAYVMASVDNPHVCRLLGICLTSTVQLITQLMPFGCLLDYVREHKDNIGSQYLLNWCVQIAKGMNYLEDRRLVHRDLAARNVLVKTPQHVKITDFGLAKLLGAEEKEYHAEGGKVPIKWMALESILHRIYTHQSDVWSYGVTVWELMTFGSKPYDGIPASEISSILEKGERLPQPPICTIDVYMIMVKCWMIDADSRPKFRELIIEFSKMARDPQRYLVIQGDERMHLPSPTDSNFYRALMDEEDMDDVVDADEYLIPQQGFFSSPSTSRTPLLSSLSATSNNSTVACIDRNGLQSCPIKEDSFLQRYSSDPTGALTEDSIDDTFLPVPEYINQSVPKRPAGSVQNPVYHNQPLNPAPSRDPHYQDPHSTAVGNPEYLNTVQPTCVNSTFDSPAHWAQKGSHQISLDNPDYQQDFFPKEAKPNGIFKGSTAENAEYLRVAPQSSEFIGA

Sequence of Macrophage colony-stimulating factor 1 receptor (P07333 whole entry, the tested form may be a part): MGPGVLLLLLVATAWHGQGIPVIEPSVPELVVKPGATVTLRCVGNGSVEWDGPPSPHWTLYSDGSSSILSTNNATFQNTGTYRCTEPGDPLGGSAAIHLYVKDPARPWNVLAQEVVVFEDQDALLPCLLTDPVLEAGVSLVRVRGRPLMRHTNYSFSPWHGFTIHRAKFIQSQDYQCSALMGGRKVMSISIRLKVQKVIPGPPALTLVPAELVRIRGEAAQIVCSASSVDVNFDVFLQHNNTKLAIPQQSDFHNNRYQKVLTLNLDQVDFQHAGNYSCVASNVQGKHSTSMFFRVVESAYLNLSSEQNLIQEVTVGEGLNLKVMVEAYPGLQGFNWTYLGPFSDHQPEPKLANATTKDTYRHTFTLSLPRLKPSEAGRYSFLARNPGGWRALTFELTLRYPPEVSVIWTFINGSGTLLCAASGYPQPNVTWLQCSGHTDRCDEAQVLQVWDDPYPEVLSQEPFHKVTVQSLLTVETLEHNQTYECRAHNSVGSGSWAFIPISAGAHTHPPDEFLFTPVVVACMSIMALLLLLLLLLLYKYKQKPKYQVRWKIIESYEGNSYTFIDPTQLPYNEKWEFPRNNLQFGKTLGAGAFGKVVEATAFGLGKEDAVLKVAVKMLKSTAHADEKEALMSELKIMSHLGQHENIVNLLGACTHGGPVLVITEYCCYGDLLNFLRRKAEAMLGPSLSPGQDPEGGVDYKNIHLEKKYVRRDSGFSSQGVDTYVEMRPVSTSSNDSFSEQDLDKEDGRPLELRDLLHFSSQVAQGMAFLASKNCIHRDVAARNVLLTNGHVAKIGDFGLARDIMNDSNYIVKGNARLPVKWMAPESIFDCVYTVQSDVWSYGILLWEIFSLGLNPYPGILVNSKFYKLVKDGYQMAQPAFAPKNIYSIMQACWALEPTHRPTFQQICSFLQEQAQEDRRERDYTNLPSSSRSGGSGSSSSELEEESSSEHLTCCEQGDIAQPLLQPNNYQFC

As to `CCC(=O)N1CC[C@H](N2C(=O)N(c3cccc(OC)c3F)Cc3cnc(Nc4ccc(N5CCN(C)CC5)c(C)c4)nc32)C1`, the Ratio IC50 in the experiment filed under Homo sapiens fell in the range of 99 to 200. In addition, the half-inhibitory concentration (IC50) was found to be 4.5 nM in experiment [1] and 421 nM in experiment [2].

As for `CCC(=O)N1CC[C@H](N2C(=O)N(c3cccc(OC)c3Cl)Cc3cnc(Nc4ccc(N5CCN(C)CC5)c(C)c4)nc32)C1`, in the experiment filed under Homo sapiens, the Ratio IC50 was in the range of 99 to 200. The figures for the IC50 in experiment [1] and in experiment [2] were 4.4 nM and 413 nM, respectively.

On to `CCC(=O)N1CC[C@H](N2C(=O)N(c3cc(OC)ccc3F)Cc3cnc(Nc4ccc(N5CCN(C)CC5)c(C(F)(F)F)c4)nc32)C1`, for which the results for the IC50 in experiment [1] and in experiment [2] were 31.9 nM and 3400 nM, respectively.

Take `CCC(=O)N1CC[C@H](N2C(=O)N(c3cc(OC)ccc3F)Cc3cnc(Nc4ccc(N5CCCCC5)c(C)c4)nc32)C1`: the values for the IC50 in experiment [1] and in experiment [2] were 41.2 nM and 467 nM, respectively.

Consider `CCC(=O)N1CC[C@H](N2C(=O)N(c3cc(OC)ccc3F)Cc3cnc(Nc4ccc(N5C[C@H]6CN(C)C[C@H]6C5)c(C)c4)nc32)C1`, for which the IC50 amounted to 7 nM in experiment [1] and 216 nM in experiment [2].

Regarding `Cc1cc(Nc2ncc3c(n2)N([C@H]2CCN(C(=O)C4CCCC4)C2)C(=O)N(c2ccccc2Cl)C3)ccc1N1CCN(C)CC1`, the values for the IC50 in experiment [1] and in experiment [2] were 28.4 nM and 25.5 nM, respectively.

`CCC(=O)N1CC[C@H](N2C(=O)N(c3cc(OC)ccc3F)Cc3cnc(Nc4ccc(N5CC6(CCN(C)CC6)C5)c(C)c4)nc32)C1`: the IC50 in experiment [1] was 6.5 nM; in experiment [2] it was 218 nM.

Turning to `Cc1cc(Nc2ncc3c(n2)N([C@H]2CCN(C(=O)CO)C2)C(=O)N(c2ccccc2Cl)C3)ccc1N1CCN(C)CC1`, the IC50 was 20 nM in experiment [1] and 7 nM in experiment [2].

Regarding `CCC(=O)N1CC[C@H](N2C(=O)N(c3cc(OC)ccc3F)Cc3cnc(Nc4ccc(N5CCC6(CCN(C)CC6)CC5)c(C)c4)nc32)C1`, the values for the IC50 in experiment [1] and in experiment [2] were 6.2 nM and 224 nM, respectively.

On to `CCC(=O)N1CC[C@H](N2C(=O)N(c3ccc(Cl)cc3)Cc3cnc(Nc4ccc(N5CCN(C)CC5)c(C)c4)nc32)C1`, for which the IC50 in experiment [1] amounted to 14.8 nM; in experiment [2], 383 nM.

Turning to `CCC(=O)N1CC[C@H](N2C(=O)N(c3cc(OC)ccc3F)Cc3cnc(Nc4ccc(N5CCN(C)[C@@H](C)C5)c(C)c4)nc32)C1`, the concentration for half-maximal inhibition (IC50) was found to be 7.2 nM in experiment [1] and 715 nM in experiment [2].

In the case of `CCC(=O)N1CC[C@H](N2C(=O)N(c3ccccc3C)Cc3cnc(Nc4ccc(N5CCN(C)CC5)c(C)c4)nc32)C1`, the IC50 in experiment [1] came out at 5.6 nM; in experiment [2], 7.6 nM.

With `CCC(=O)N1CC[C@H](N2C(=O)N(c3cc(OC)ccc3F)Cc3cnc(Nc4ccc(N5CCCN(C)CC5)c(C)c4)nc32)C1`, the IC50 in experiment [1] stood at 4.9 nM; in experiment [2], 209 nM.

For the compound `CCC(=O)N1CC[C@H](N2C(=O)N(c3cc(OC)ccc3F)Cc3cnc(Nc4ccc(N5CCN(C)CC5)c(CC)c4)nc32)C1`, the IC50 was found to be 10 nM in experiment [1] and 518 nM in experiment [2].

On to `Cc1cc(Nc2ncc3c(n2)N([C@H]2CCN(C(=O)C(C)(C)C)C2)C(=O)N(c2ccccc2Cl)C3)ccc1N1CCN(C)CC1`, for which the IC50 in experiment [1] worked out at 20.1 nM; in experiment [2] it was 29.4 nM.

`CCC(=O)N1CC[C@H](N2C(=O)N(c3cc(OC)ccc3F)Cc3cnc(Nc4ccc(N5CCN(C)CC5)c(OC)c4)nc32)C1`: the half-inhibitory concentration (IC50) turned out to be 5.8 nM in experiment [1] and 600 nM in experiment [2].

Take `CCC(=O)N1CC[C@H](N2C(=O)N(c3cc(OC)ccc3F)Cc3cnc(Nc4ccc(N5CCN(C)CC5)c(C(C)C)c4)nc32)C1`: the IC50 is 25.8 nM in experiment [1] and 365 nM in experiment [2].

In the case of `CCC(=O)N1CC[C@H](N2C(=O)N(c3cccc(F)c3)Cc3cnc(Nc4ccc(N5CCN(C)CC5)c(C)c4)nc32)C1`, the IC50 amounted to 15.2 nM in experiment [1] and 35.8 nM in experiment [2].

Take `CCC(=O)N1CC[C@H](N2C(=O)N(c3ccc(OC)cc3)Cc3cnc(Nc4ccc(N5CCN(C)CC5)c(C)c4)nc32)C1`: the values for the IC50 in experiment [1] and in experiment [2] were 5.8 nM and 153 nM, respectively.

As to `CCC(=O)N1CC[C@H](N2C(=O)N(c3cc(OC)ccc3F)Cc3cnc(Nc4ccc(N5CCC6(CCN(C)C6)C5)c(C)c4)nc32)C1` (stereo not given in full), the results for the IC50 in experiment [1] and in experiment [2] were 6.8 nM and 296 nM, respectively.

In the case of `CCCN1CC[C@H](N2C(=O)N(c3ccccc3Cl)Cc3cnc(Nc4ccc(N5CCN(C)CC5)c(C)c4)nc32)C1`, the IC50 in experiment [1] was determined as 181 nM; in experiment [2] it was 52.8 nM.

With `CCC(=O)N1CC[C@H](N2C(=O)N(c3cc(OC)ccc3F)Cc3cnc(Nc4ccc(N5CCC(N(C)C)CC5)c(C)c4)nc32)C1`, the IC50 is 4.7 nM in experiment [1] and 286 nM in experiment [2].

Consider `CCC(=O)N1CC[C@H](N2C(=O)N(c3cccc(OC(F)F)c3)Cc3cnc(Nc4ccc(N5CCN(C)CC5)c(C)c4)nc32)C1`, for which the results for the IC50 in experiment [1] and in experiment [2] were 28 nM and 257 nM, respectively.

For the compound `Cc1cc(Nc2ncc3c(n2)N([C@H]2CCN(C(=O)C(C)C)C2)C(=O)N(c2ccccc2Cl)C3)ccc1N1CCN(C)CC1`, the half-inhibitory concentration (IC50) in experiment [1] is 6.7 nM; in experiment [2], 8.5 nM.

For the compound `CCC(=O)N1CC[C@H](N2C(=O)N(c3cc(OC)ccc3F)Cc3cnc(Nc4ccc(N5CCN(C)CC5)c(F)c4)nc32)C1`, the figures for the IC50 in experiment [1] and in experiment [2] were 17.1 nM and 1300 nM, respectively.

For `CC(=O)N1CC[C@H](N2C(=O)N(c3ccccc3Cl)Cc3cnc(Nc4ccc(N5CCN(C)CC5)c(C)c4)nc32)C1`, the IC50 was found to be 5.5 nM in experiment [1] and 12.1 nM in experiment [2].

Regarding `CCC(=O)N1CC[C@H](N2C(=O)N(c3cc(OC)ccc3F)Cc3cnc(Nc4ccc(N5CCN(C)CC5)cc4C)nc32)C1`, the values for the IC50 in experiment [1] and in experiment [2] were 20.2 nM and 2500 nM, respectively.

In the case of `CCC(=O)N1CC[C@H](N2C(=O)N(c3cccc(OC)c3)Cc3cnc(Nc4ccc(N5CCN(C)CC5)c(C)c4)nc32)C1`, the Ratio IC50 in the experiment filed under Homo sapiens amounted to 92. Besides, the values for the half-inhibitory concentration (IC50) in experiment [1] and in experiment [2] were 4.5 nM and 417 nM, respectively.

`CCC(=O)N1CC[C@H](N2C(=O)N(c3ccc(C)cc3)Cc3cnc(Nc4ccc(N5CCN(C)CC5)c(C)c4)nc32)C1`: the IC50 amounted to 20.6 nM in experiment [1] and 377 nM in experiment [2].

For `C=CC(=O)N1CC[C@H](N2C(=O)N(c3ccccc3Cl)Cc3cnc(Nc4ccc(N5CCN(C)CC5)c(C)c4)nc32)C1`, the IC50 in experiment [1] is 30 nM; in experiment [2] it was 0.5 nM.

Consider `CCC(=O)N1CC[C@H](N2C(=O)N(c3cccc(Cl)c3)Cc3cnc(Nc4ccc(N5CCN(C)CC5)c(C)c4)nc32)C1`, for which the half-inhibitory concentration (IC50) in experiment [1] worked out at 13.2 nM; in experiment [2] it was 144 nM.
